The source of these data is ChEMBL document CHEMBL5696442, “Discovery of type II inhibitors of TGFβ-activated kinase 1 (TAK1) and mitogen-activated protein kinase kinase kinase kinase 2 (MAP4K2)” (J Med Chem, 2015).

One may read the inhibition as the drop in the measured response relative to a control, in per cent.

Assay [1] concerns the target Serine/threonine-protein kinase 25 (Homo sapiens) (UniProt O00506). As to the kind of experiment: Inhibition of YSK1 Lys2 labeling site in human A-375 cells at 5 uM by KiNativ Profiling analysis relative to control. The assay is classed as cell-based.
For assay [2], the target named is Diacylglycerol kinase alpha (Homo sapiens) (UniProt P23743). The assay is described as follows: Inhibition of DGKA ATP labeling site harbouring in human A-375 cells at 0.05 uM by KiNativ Profiling analysis relative to control. The assay is classed as cell-based.
Diacylglycerol kinase alpha (Homo sapiens), sequence (P23743 whole entry): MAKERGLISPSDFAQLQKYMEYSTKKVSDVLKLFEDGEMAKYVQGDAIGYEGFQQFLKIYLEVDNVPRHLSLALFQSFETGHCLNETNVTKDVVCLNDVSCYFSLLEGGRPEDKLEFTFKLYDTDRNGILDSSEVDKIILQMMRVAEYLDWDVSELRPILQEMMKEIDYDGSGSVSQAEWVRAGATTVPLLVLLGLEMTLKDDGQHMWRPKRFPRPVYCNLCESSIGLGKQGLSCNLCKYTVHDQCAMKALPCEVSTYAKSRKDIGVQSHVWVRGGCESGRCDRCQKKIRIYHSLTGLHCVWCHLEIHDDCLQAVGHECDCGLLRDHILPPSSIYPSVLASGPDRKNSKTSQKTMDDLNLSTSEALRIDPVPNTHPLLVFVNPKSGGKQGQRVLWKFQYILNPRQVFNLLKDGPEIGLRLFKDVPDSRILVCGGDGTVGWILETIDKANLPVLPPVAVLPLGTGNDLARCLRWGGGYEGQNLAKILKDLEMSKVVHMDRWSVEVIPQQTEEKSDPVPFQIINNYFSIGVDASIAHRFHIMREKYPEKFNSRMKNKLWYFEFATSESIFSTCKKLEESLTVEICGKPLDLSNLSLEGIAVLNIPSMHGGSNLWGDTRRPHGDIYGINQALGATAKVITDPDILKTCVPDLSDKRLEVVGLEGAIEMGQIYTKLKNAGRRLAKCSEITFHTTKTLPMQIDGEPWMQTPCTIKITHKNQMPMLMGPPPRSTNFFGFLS
The target of assay [3] is Mitogen-activated protein kinase kinase kinase kinase 4 (Homo sapiens, UniProt O95819). As to the kind of experiment: Inhibition of ZC1 Lys2 labeling site in human A-375 cells at 0.5 uM by KiNativ Profiling analysis relative to control. In kind it is cell-based.
Mitogen-activated protein kinase kinase kinase kinase 4, sequence (O95819 2-1239 limits assumed): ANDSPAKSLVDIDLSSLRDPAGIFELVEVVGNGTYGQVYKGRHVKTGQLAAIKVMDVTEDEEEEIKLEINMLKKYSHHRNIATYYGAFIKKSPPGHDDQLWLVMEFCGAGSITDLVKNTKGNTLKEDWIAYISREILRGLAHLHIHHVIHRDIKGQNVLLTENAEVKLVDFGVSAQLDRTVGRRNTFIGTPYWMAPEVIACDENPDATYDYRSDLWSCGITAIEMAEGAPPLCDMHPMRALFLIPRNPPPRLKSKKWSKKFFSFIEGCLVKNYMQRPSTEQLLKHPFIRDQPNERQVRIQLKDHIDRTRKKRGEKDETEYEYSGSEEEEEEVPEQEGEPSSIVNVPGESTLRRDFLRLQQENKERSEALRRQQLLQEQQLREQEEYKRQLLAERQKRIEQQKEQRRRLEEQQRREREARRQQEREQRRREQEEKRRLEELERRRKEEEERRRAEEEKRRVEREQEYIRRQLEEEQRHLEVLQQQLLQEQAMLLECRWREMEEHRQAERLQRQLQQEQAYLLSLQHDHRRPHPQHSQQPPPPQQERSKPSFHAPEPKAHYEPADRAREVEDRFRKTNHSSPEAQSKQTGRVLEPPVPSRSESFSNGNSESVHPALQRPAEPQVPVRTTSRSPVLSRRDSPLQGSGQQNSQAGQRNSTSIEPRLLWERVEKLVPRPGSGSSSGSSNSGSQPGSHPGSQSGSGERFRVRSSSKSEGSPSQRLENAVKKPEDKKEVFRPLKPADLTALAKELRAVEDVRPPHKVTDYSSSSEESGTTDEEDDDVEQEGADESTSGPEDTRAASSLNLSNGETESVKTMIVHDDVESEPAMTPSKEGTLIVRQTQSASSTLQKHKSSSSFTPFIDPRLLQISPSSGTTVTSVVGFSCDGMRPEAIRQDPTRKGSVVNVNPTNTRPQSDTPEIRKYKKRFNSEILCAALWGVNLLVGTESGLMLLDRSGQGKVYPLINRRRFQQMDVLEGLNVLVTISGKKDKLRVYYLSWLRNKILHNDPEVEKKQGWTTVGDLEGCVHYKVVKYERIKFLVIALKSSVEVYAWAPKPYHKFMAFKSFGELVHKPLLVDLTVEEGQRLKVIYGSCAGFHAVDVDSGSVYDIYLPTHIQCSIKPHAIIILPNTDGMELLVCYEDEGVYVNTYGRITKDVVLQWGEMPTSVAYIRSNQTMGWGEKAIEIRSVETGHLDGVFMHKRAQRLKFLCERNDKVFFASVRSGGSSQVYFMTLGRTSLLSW
Assay [4] has as its target T1, Serine/threonine-protein kinase ULK3 (Homo sapiens) (UniProt Q6PHR2).
T1 sequence (whole entry): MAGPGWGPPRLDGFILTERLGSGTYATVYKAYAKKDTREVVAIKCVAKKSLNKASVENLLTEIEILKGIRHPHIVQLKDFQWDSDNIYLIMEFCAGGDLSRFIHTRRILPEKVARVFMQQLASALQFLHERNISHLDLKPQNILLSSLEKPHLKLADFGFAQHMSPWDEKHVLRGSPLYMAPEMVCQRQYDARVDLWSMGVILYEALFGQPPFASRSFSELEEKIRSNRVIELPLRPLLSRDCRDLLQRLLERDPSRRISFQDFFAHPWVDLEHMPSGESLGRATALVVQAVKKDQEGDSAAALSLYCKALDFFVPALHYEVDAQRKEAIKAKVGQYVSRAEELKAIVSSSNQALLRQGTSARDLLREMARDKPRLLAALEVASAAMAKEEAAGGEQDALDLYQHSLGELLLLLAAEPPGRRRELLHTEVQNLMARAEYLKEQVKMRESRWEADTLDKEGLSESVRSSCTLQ
As to the kind of experiment: Inhibition of ULK3 Lys2 labeling site in human A-375 cells at 0.5 uM by KiNativ Profiling analysis relative to control. The assay is classed as cell-based.

The target of assay [5] is Serine/threonine-protein kinase Nek7 (Homo sapiens) (UniProt Q8TDX7). The assay is described as follows: Inhibition of NEK7 ACT labeling site in human A-375 cells at 5 uM by KiNativ Profiling analysis relative to control. In kind it is cell-based.
Serine/threonine-protein kinase Nek7 (Homo sapiens), sequence (Q8TDX7 whole entry, looked up): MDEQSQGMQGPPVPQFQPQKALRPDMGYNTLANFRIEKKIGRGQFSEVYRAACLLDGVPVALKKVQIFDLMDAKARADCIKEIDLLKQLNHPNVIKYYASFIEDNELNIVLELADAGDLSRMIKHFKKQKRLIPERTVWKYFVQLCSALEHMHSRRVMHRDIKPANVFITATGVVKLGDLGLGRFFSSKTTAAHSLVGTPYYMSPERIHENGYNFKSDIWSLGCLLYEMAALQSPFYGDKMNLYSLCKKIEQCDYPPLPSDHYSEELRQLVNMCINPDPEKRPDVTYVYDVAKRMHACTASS
Assay [6] has as its target Proto-oncogene tyrosine-protein kinase Src (Homo sapiens, UniProt P12931). The assay is described as follows: Inhibition of SRC ACT labeling site in human A-375 cells at 0.5 uM by KiNativ Profiling analysis relative to control. In kind it is cell-based.
Assay [7] has as its target T2, Serine/threonine-protein kinase Chk1 (Homo sapiens) (UniProt O14757).
T2 sequence (whole entry): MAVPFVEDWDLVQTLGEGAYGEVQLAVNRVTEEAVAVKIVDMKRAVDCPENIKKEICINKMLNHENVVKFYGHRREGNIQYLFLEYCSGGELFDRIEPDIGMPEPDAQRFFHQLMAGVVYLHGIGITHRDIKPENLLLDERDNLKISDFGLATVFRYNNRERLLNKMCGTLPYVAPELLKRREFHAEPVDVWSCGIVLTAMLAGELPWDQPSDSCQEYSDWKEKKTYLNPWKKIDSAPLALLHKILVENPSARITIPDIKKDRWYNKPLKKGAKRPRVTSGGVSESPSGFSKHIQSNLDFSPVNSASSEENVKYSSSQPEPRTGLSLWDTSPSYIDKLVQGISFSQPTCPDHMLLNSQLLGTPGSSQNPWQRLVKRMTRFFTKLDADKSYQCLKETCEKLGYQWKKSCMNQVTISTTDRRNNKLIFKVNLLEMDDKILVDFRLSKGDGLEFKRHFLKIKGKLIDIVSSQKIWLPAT
As to the kind of experiment: Inhibition of CHK1 Lys2 labeling site harbouring DIKPENLLLDER in human A-375 cells at 0.5 uM by KiNativ Profiling analysis relative to control. The assay is classed as cell-based. The procedure, abridged:
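Live A375 melanoma cells were treated with compound at 5 or 0.5 μM. The cells were then lysed, and the lysates were labeled with a lysine-reactive ATP or ADP-biotin acyl probe (KiNativ). Inhibition is the compound's protection of each kinase labeling-site peptide from probe labeling, relative to untreated control.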

Assay [8] deals with DNA-PK/Ku70/Ku85 (Homo sapiens) (UniProt P78527+P12956+P13010). As to the kind of experiment: Inhibition of DNAPK ATP labeling site harbouring EHPFLVKGGEDLR in human A-375 cells at 5 uM by KiNativ Profiling analysis relative to control. In kind it is cell-based. An outline of the steps: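 Live A375 melanoma cells were treated with compound at 0.5 or 5 μM, then lysed. Lysates were labeled with a lysine-reactive ATP or ADP-biotin probe. The read-out was protection of each kinase probe-labeling site from labeling, relative to control.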

In assay [9] the target is Ribosomal protein S6 kinase alpha-3 (Homo sapiens) (UniProt P51812). As to the kind of experiment: Inhibition of RSK2 domain2 Lys2 labeling site in human A-375 cells at 5 uM by KiNativ Profiling analysis relative to control. The assay is classed as cell-based. The procedure, abridged: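 Live A375 melanoma cells treated with compound at 5 or 0.5 μM, then lysed. Lysate kinases were labeled with a lysine-reactive ATP or ADP-biotin probe. Inhibition was read as protection of labeling sites from the probe.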
Ribosomal protein S6 kinase alpha-3 (Homo sapiens), sequence (P51812 whole entry, the tested form may be a part): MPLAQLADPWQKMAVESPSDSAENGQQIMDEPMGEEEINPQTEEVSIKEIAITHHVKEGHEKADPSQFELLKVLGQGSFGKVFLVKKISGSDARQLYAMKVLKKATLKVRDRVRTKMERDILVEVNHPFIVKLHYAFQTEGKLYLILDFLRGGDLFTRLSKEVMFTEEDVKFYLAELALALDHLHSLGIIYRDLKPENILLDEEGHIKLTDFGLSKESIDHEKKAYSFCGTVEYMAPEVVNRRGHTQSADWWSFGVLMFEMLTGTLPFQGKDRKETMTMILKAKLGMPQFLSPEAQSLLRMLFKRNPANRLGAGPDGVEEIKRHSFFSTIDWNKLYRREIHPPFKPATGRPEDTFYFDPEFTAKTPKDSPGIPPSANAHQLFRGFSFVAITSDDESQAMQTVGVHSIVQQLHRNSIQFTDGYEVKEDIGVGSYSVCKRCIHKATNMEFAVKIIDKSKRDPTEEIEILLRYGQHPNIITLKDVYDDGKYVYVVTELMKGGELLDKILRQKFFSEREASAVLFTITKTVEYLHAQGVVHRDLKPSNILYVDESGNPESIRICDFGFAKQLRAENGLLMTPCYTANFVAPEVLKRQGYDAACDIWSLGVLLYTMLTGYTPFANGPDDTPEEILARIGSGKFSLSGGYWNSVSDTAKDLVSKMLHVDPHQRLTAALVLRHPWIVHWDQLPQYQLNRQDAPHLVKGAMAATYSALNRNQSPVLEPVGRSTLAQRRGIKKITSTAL

Assay [10] deals with Interleukin-1 receptor-associated kinase 1 (Homo sapiens) (UniProt P51617). The assay is described as follows: Inhibition of IRAK1 Lys2 labeling site in human A-375 cells at 0.05 uM by KiNativ Profiling analysis relative to control. The assay is classed as cell-based.
Interleukin-1 receptor-associated kinase 1 (Homo sapiens), sequence (P51617 whole entry, looked up): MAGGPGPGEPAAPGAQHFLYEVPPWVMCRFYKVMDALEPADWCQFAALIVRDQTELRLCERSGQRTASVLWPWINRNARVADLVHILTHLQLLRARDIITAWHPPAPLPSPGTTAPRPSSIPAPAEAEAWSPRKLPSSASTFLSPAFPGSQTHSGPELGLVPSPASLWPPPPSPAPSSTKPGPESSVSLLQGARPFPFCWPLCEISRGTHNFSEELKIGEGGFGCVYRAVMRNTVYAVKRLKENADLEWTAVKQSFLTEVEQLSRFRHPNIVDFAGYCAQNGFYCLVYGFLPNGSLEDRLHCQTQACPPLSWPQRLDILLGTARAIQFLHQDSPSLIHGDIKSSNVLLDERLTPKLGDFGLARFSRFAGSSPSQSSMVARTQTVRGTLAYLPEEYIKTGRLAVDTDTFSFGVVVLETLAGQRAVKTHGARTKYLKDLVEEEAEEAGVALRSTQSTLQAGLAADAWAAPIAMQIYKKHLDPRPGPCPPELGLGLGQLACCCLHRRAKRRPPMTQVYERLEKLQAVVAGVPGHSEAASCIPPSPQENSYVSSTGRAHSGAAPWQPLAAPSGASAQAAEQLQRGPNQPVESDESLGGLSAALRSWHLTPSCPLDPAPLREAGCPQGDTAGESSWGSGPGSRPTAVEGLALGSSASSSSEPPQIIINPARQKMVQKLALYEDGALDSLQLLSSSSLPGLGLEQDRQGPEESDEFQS
Assay [11] concerns the target Mitogen-activated protein kinase 10 (Homo sapiens, UniProt P53779). The assay is described as follows: Inhibition of JNK3 Lys2 labeling site in human Huh-7 cell lysate at 1 uM by KiNativ Profiling analysis relative to control. The assay is classed as subcellular.

Mitogen-activated protein kinase 10, sequence (P53779 whole entry): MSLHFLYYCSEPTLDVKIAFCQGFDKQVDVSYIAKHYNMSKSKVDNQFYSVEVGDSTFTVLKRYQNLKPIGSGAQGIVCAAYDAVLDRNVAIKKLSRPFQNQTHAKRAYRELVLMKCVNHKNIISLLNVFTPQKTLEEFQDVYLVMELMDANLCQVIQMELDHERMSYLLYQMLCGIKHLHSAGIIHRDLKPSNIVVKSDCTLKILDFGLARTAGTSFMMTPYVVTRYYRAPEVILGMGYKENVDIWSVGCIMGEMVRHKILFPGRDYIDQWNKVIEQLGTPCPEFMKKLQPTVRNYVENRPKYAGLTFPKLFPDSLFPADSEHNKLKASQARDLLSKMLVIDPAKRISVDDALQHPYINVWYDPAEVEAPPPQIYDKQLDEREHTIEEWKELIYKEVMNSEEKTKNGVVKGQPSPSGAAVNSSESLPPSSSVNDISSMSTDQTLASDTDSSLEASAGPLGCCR
Serine/threonine-protein kinase 25 (Homo sapiens), sequence (O00506 whole entry, looked up): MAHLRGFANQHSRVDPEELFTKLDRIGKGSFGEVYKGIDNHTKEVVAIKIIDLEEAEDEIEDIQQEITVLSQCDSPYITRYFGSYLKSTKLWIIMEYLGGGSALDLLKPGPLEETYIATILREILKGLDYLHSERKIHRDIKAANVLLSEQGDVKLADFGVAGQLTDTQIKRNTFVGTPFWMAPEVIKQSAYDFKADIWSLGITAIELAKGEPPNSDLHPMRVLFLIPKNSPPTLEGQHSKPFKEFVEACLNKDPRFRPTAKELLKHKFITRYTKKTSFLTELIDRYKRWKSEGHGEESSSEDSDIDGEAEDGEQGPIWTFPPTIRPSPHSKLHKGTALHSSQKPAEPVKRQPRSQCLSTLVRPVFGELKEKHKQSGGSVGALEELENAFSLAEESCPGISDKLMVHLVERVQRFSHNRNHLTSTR

Consider `CCN1CCN(Cc2ccc(NC(=O)c3ccc(C)c(/C=C/c4cnc5[nH]ccc5c4OC)c3)cc2C(F)(F)F)CC1`, for which the inhibition in [1] was 20.9%; in [2], 14.6%; in assay [3] it was 48.1%; in assay [4], 8.5%; in assay [5], -6.2%; in assay [6] it was 72.6%. The inhibition was 19.4% in assay [7], 15.4% in [8], 23.7% in [9] and -9.4% in assay [10].
As for `CNc1cc(Oc2cc(C(=O)Nc3cc(-n4cnc(C)c4)cc(C(F)(F)F)c3)ccc2C)ncn1`, in assay [11], the inhibition was 18.4%.
On to `CCN1CCN(Cc2ccc(NC(=O)c3ccc(C)c(Oc4ccnc5[nH]ccc45)c3)cc2C(F)(F)F)CC1`, for which the inhibition in assay [1] was 15.4%; in [2], -8.4%; in assay [3], 70.8%; in [4] it was -2.5%; in assay [5], -3.5%; in assay [6] it was 36.5%. Besides, the inhibition in [7] turned out to be 45.2%; in [8], 12.4%; in assay [9], 14.4%; in [10], 14.2%.
Turning to `CNc1cc(Oc2cc(C(=O)Nc3cc(N4CCN(C)CC4)cc(C(F)(F)F)c3)ccc2C)ncn1`, the inhibition in [11] is 7%.
